Laboratory results as given in ChEMBL document CHEMBL1157292, “(+)-agelasine D: improved synthesis and evaluation of antibacterial and cytotoxic activities” (J Nat Prod, 2006).
≈ marks a conversion by molar mass, not a printed value. Calls of active or inactive are those of the source. The calls are words filed in the database; no cut-off is given here.

Legend:
[1] = Cytotoxicity against human CEM/s cells after 72 hrs by fluorometric microculture cytotoxicity assay; format: functional, cell-based
Outline: (§1)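 FMCA method: compounds dissolved in 10% DMSO were tested at 10 concentrations, 0.15625–80 μM, each in triplicate. Plates included solvent, medium, Triton X-100 and PBS controls. Cells were exposed for 72 h, washed with PBS, and incubated with FDA for 40 min. Fluorescence, proportional to living cells, gave a survival index at each concentration. Values are mean ± SEM of triplicates, fitted by nonlinear regression.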

[2] = Cytotoxicity against human RPMI 8226/s cells after 72 hrs by fluorometric microculture cytotoxicity assay; format: functional, cell-based; details: RPMI8226/S; outline: as §1
Bacteroides fragilis = test: Antibacterial activity against Bacteroides fragilis DSM 2151 by standard broth microdilution technique; format: functional
Outline: (§2)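 Strains kept at -80 °C and grown on blood agar at 35 °C for 24 h before testing. DMSO stocks were serially 2-fold diluted in reduced Wilkins-Chalgren broth to final 0.125–32 μg/mL. Colony suspension was set to 0.5 McFarland and diluted 1:10 (~1.5 × 10⁷ CFU/mL); 10 μL was added per well, in triplicate. Incubated anaerobically at 35 °C for 48 h. MIC was the lowest concentration without visible growth. Tests were repeated at least once.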

[3] = system: Bacteroides thetaiotaomicron; test: Antibacterial activity against Bacteroides thetaiotaomicron DSM 2255 by standard broth microdilution technique; format: functional; outline: as §2
L1210 = test: Cytotoxicity against mouse L1210 cells; format: functional, cell-based
[4] = system: Mycobacterium tuberculosis; test: Antibacterial activity against Mycobacterium tuberculosis by standard broth microdilution technique; format: functional
ACHN [5] = test: (§3) Cytotoxicity against multidrug-resistant human ACHN cells after 72 hrs by fluorometric microculture cytotoxicity assay; format: functional, cell-based; outline: as §1
CEM/s = test: Cytotoxicity against human CEM/s cells at 80 uM after 72 hrs by fluorometric microculture cytotoxicity assay; format: functional, cell-based; outline: as §1
U-937/GTB [6] = test: Cytotoxicity against human U937 GTB cells after 72 hrs by fluorometric microculture cytotoxicity assay; format: functional, cell-based; outline: as §1
U-937/GTB [7] = test: Cytotoxicity against human U937 GTB cells at 80 uM after 72 hrs by fluorometric microculture cytotoxicity assay; format: functional, cell-based; outline: as §1
Homo sapiens = species on record: Homo sapiens; test: Cytotoxicity against human RPMI 8226/s cells at 80 uM after 72 hrs by fluorometric microculture cytotoxicity assay; format: functional, cell-based; outline: as §1
Staphylococcus aureus = test: Antibacterial activity against Staphylococcus aureus ATCC 25923 by standard broth microdilution technique; format: functional
Outline: (§4)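 Exponential-phase cultures were diluted to a final inoculum of 1 × 10⁶ CFU/mL and mixed 1:1 with serial dilutions made in double-distilled water. Medium was 2% bactopeptone water for S. aureus, E. coli and P. aeruginosa, and brain heart infusion broth for E. faecalis and S. pyogenes. Incubated at 37 °C overnight. MIC was the lowest concentration without visible growth. Gentamycin served as internal control.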

Escherichia coli = test: Antibacterial activity against Escherichia coli ATCC 25922 by standard broth microdilution technique; format: functional; outline: as §4
ACHN [8] = test: as §3; format: functional, cell-based; outline: as §1; remark: listed apart in the source
Enterococcus faecalis = test: Antibacterial activity against Enterococcus faecalis by standard broth microdilution technique; format: functional; outline: as §4
Streptococcus pyogenes = test: Antibacterial activity against Streptococcus pyogenes ATCC 19615 by standard broth microdilution technique; format: functional; outline: as §4
Pseudomonas aeruginosa = test: Antibacterial activity against Pseudomonas aeruginosa ATCC 27853 by standard broth microdilution technique; format: functional; outline: as §4

Row | Compound | IC50 [1] | IC50 [2] | MIC (Bacteroides fragilis) | MIC [3] | MIC [4] | IC50 (ACHN [5]) | IC50 (U-937/GTB [6]) | MIC (Staphylococcus aureus) | MIC (Escherichia coli) | further results
1 | CC(=O)O[C@H]1C(=O)[C@@]2(C)[C@H]([C@H](OC(=O)c3ccccc3)[C@]3(O)C[C@H](OC(=O)[C@H](O)[C@@H](NC(=O)c4ccccc4)c4ccccc4)C(C)=C1C3(C)C)[C@]1(OC(C)=O)CO[C@@H]1C[C@@H]2O [PACLITAXEL] | 0.007 µM | 0.007 µM |  |  |  |  |  |  |  | 
2 | Cc1ncc([N+](=O)[O-])n1CCO [METRONIDAZOLE] |  |  | 0.5 µg/mL (≈ 2.92 µM) | 1 µg/mL (≈ 5.84 µM) |  |  |  |  |  | 
3 | C/C(=C\Cn1c[n+](C)c2ncnc(N)c21)CC[C@@]1(C)[C@H](C)CC[C@@]2(C)C(COC(=O)c3cc(Br)c[nH]3)=CCC[C@@H]12 |  |  |  |  |  |  |  |  |  | IC50 (L1210): 4.8 µM
4 | COc1cccc2c1C(=O)c1c(O)c3c(c(O)c1C2=O)C[C@@](O)(C(=O)CO)C[C@@H]3O[C@H]1C[C@H](N)[C@H](O)[C@H](C)O1 [DOXORUBICIN] | 0.18 µM | 0.13 µM |  |  |  |  |  |  |  | 
5 | CO[C@H]1/C=C/O[C@@]2(C)Oc3c(C)c(O)c4c(O)c(c(/C=N/N5CCN(C)CC5)c(O)c4c3C2=O)NC(=O)/C(C)=C\C=C\[C@H](C)[C@H](O)[C@@H](C)[C@@H](O)[C@@H](C)[C@H](OC(C)=O)[C@@H]1C [RIFAMPIN] |  |  |  |  | 0.25 µg/mL (≈ 0.304 µM) |  |  |  |  | 
6 | C=C1CC[C@H]2C(C)(C)CCC[C@]2(C)[C@H]1CC/C(C)=C/Cn1c[n+](C)c2nc[n-]/c(=N\OC(C)(C)C)c21 | > 80 µM | > 80 µM | 4 µg/mL (≈ 8.1 µM) | 4 µg/mL (≈ 8.1 µM) | 3.13 µg/mL (≈ 6.34 µM) | > 80 µM | > 80 µM | 6 µg/mL (≈ 12.2 µM) | 32 µg/mL (≈ 64.8 µM) | Activity (CEM/s): inactive; Activity (U-937/GTB [7]): inactive; Activity (Homo sapiens): inactive; Activity (ACHN [8]): inactive
7 | C=C1CC[C@H]2C(C)(C)CCC[C@]2(C)[C@H]1CC/C(C)=C/Cn1c[n+](C)c2nc[n-]/c(=N\OC)c21 | 2.33 µM | 0.2 µM | 4 µg/mL (≈ 8.86 µM) | 4 µg/mL (≈ 8.86 µM) | > 6.25 µg/mL | 8.01 µM | 1.03 µM | 2 µg/mL (≈ 4.43 µM) | 8 µg/mL (≈ 17.7 µM) | MIC (Enterococcus faecalis): 8 µg/mL (≈ 17.7 µM); MIC (Streptococcus pyogenes): 2 µg/mL (≈ 4.43 µM); MIC (Pseudomonas aeruginosa): 32 µg/mL (≈ 70.8 µM)
8 | C=C1CC[C@H]2C(C)(C)CCC[C@]2(C)[C@H]1CC/C(C)=C/Cn1c[n+](C)c2ncnc(N)c21.[Cl-] | 4.68 µM | 3.7 µM | 16 µg/mL | 8 µg/mL | > 6.25 µg/mL | 25 µM | 5.59 µM | 1 µg/mL | 8 µg/mL | MIC (Enterococcus faecalis): 8 µg/mL; MIC (Streptococcus pyogenes): 2 µg/mL; MIC (Pseudomonas aeruginosa): 16 µg/mL
